Experimental findings from ChEMBL document CHEMBL1142659, “The role of intracellularly released formaldehyde and butyric acid in the anticancer activity of acyloxyalkyl esters” (J Med Chem, 2005) are described below.

What all share (format): functional, cell-based
Test [1] deals with HT-29. Put plainly: Concentration required for 50% inhibition of human HT-29 cell proliferation. The method in brief: (§1)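 Solid-tumour lines (HT-29, PC-3, MES-SA, and its mdr-1/P-glycoprotein-high MES-SA/Dx5 subclone) were seeded at (2.5-5) × 10^3 cells per well. They were exposed to escalating prodrug concentrations for 4 days, then harvested. Proliferation was measured by Hoechst DNA staining, and IC50 values are given in µM.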

For test [2], the system named is HL-60. In words: Concentration required for 50% inhibition of human HL-60 cell proliferation. In short, it runs like this:
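HL-60 leukemia cells, including the multidrug-resistant HL-60/MX2 subline with altered topoisomerase II activity, were seeded at (2.5-5) × 10^3 cells per well. They were exposed to escalating prodrug concentrations for 4 days. Proliferation was read by Alamar blue, and IC50 values are given in µM.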

For test [3], the system named is PC-3. Put plainly: Concentration required for 50% inhibition of human PC-3 cell proliferation. The method in brief:
as §1

For test [4], the system named is MES-SA. In words: Concentration required for 50% inhibition of human MES-SA cell proliferation. The method in brief: as §1
A short description of test [5]: Concentration required for 50% inhibition of human MES-DX5 cell proliferation. In short, it runs like this:
as §1

pIC50: −log10 of the molar value.

With `CCCC(=O)OCOC(=O)C(C)(C)C` [AN-9], the pIC50 in test [1] was 4.28; in test [2], 4.44; in test [3], 4.25; in test [4] it was 4.40; in test [5], 4.34.
